Source: ChEMBL document CHEMBL1139364, “Codrugs linking L-dopa and sulfur-containing antioxidants: new pharmacological tools against Parkinson's disease” (J Med Chem, 2009)
In brackets after ≈: the same amount, converted by molar mass. Activity calls are given as the source filed them. No cut-off for these calls is given here. Where a SMILES comes first, the peptide text is derived from it. [ ]: non-standard residue; d: D form. Dopa = N[C@@H](Cc1ccc(O)c(O)c1)C(=O)O

Columns and labels:
[1] = Antioxidant activity against lucigenin-induced super oxide radicals by chemiluminescence assay; format: functional
Summary of the method: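 Chemiluminescence assay; superoxide anions generated by xanthine/xanthine oxidase system, signal amplified with lucigenin.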

[2] = Stability assessed as half life in hydrochloric acid buffer at pH 1.3; format: physicochemical
Summary of the method: (§1)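 Incubation at 37 °C in simulated gastric fluid (pH 1.3) or isotonic sodium phosphate buffer (pH 7.4); loss of parent monitored by HPLC UV-DAD; pseudo-first-order rate constants from slope of log residual compound vs time, giving half-life.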

[3] = Solubility at 50 mg in phosphate buffer at pH 7.4; format: physicochemical
Summary of the method: (§2)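 Solubility in water and in buffers at pH 1.3, 5.0 and 7.4 via shake-flask approach; concentration determined by HPLC with UV diode-array detection.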

[4] = Solubility at 50 mg in phosphate buffer at pH 5.0; format: physicochemical; summary of the method: as §2
[5] = Solubility in water; format: physicochemical; summary of the method: as §2
[6] = Solubility at 50 mg in phosphate buffer at pH 1.3; format: physicochemical; summary of the method: as §2
[7] = Lipophilicity, log P pf the compound at pH 7.4 by saturated shake-flask method; format: physicochemical; conditions: buffer
Summary of the method: (§3)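 Partition between n-octanol and phosphate buffer pH 7.4 by saturated shake-flask method; compound concentration in phases measured by HPLC with UV diode-array detection.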

[8] = Partition coefficient, log K pf the compound; format: physicochemical; conditions: octanol/water; summary of the method: as §3
[9] = Stability assessed as half life in isotonic sodium phosphate buffer at pH 7.4; format: physicochemical; summary of the method: as §1
[10] = Stability in rat plasma assessed as half life; format: ADME, cell-free
Summary of the method: (§4)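 Conversion to L-dopa at 37 °C in rat or human plasma diluted to 80% with isotonic sodium phosphate buffer pH 7.4; residual compound followed over time; pseudo-first-order constants from log residual vs time slope, giving half-life.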

[11] = Stability in human plasma assessed as half life; format: ADME, cell-free; summary of the method: as §4
[12] = Antioxidant activity against luminol-induced peroxide radicals by chemiluminescence assay; format: functional
Summary of the method: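 Chemiluminescence assay with luminol used to measure hydrogen peroxide level.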

Rattus norvegicus [13] = experiment: Tmax in Sprague-Dawley rat assessed as L-dopa level at 0.332 mmol/kg, po; format: ADME, organism-based; conditions: in vivo
Summary of the method: (§5)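 Male Sprague–Dawley rats dosed orally at 0.332 mmol/kg; plasma L-dopa followed over time; noncompartmental parameters (Cmax, Tmax, AUC, AUMC, MRT) derived from plasma concentration profiles; data mean ± SE.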

Rattus norvegicus [14] = experiment: Cmax in Sprague-Dawley rat assessed as L-dopa level at 0.332 mmol/kg, po; format: ADME, organism-based; design: dose 0.332 mmol/kg, route oral; conditions: in vivo; summary of the method: as §5
Rattus norvegicus [15] = experiment: AUC in Sprague-Dawley rat assessed as L-dopa level at 0.332 mmol/kg, po; format: ADME, organism-based, Plasma; conditions: in vivo; summary of the method: as §5
Rattus norvegicus [16] = experiment: AUMC in Sprague-Dawley rat assessed as L-dopa level at 0.332 mmol/kg, po; format: ADME, organism-based; conditions: in vivo; summary of the method: as §5
Rattus norvegicus [17] = experiment: Mean residence time in Sprague-Dawley rat assessed as L-dopa level at 0.332 mmol/kg, po; format: ADME, organism-based; conditions: in vivo; summary of the method: as §5
Rattus norvegicus [18] = experiment: Effect on behavioral changes in icv dosed Wistar rat assessed as decrease in rearing episodes after 1.5 hrs by open-field studies compared to L-dopa; format: functional, organism-based
Rattus norvegicus [19] = experiment: Effect on behavioral changes in icv dosed Wistar rat assessed as anxiety-like behavior by open-field studies; format: functional, organism-based
Rattus norvegicus [20] = experiment: Effect on behavioral changes in po dosed Wistar rat assessed as decrease in grooming activity after 1.5 hrs by open-field studies compared to L-dopa
Rattus norvegicus [21] = experiment: Effect on behavioral changes in po dosed Wistar rat assessed as decrease in spontaneous locomotory activity after 1.5 hrs by open-field studies compared to L-dopa
[22] = Plasma concentration in Sprague-Dawley rat after 8 hrs; format: ADME, organism-based
Summary of the method: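 Male Sprague–Dawley rats given 0.332 mmol/kg orally; plasma L-dopa measured over time, including at 8 h; mean ± SE.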

Rattus norvegicus [23] = experiment: Antiparkinson activity in Wistar rat striatum assessed as L-dopa levels per mg of tissue at 1 umol/kg, icv after 1 week; format: functional
Summary of the method: (§6)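 Rats dosed icv for 1 week at 1 µmol/kg; striatal L-dopa and dopamine quantified by HPLC with electrochemical detection; three experiments, mean with standard error.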

Rattus norvegicus [24] = experiment: Antiparkinson activity in Wistar rat striatum assessed as dopamine levels per mg of tissue at 1 umol/kg, icv after 1 week; format: functional; summary of the method: as §6
Rattus norvegicus [25] = experiment: Sedative activity in icv dosed Wistar rat assessed as reduction of explorative activity; format: functional, organism-based
Rattus norvegicus [26] = experiment: Effect on behavioral changes in icv dosed Wistar rat assessed as increase in spontaneous locomotory activity after 3 days by open-field studies; format: functional, organism-based
Rattus norvegicus [27] = experiment: Effect on behavioral changes in icv dosed Wistar rat assessed as increase in grooming activity after 3 days by open-field studies; format: functional, organism-based
Rattus norvegicus [28] = experiment: Effect on behavioral changes in icv dosed Wistar rat assessed as increase in rearing episodes after 3 days by open-field studies; format: functional, organism-based
Rattus norvegicus [29] = experiment: Antiparkinson activity in po dosed rat striatum assessed as L-dopa levels per mg of tissue after 6 hrs

COC(=O)[C@H](Cc1ccc(O)c(O)c1)NC(=O)[C@H](CS)NC(=O)[C@@H](CS)NC(C)=O
Activity [1]: Active | half-life [2]: 293 h | solubility [3]: 9.08 µg/mL (≈ 19.8 µM) | solubility [4]: 15.1 µg/mL (≈ 32.7 µM) | solubility [5]: 15 µg/mL (≈ 32.6 µM) | solubility [6]: 20 µg/mL (≈ 43.5 µM) | logD [7]: -0.14 | log K [8]: -0.11 | half-life [9]: 48.5 h | half-life [10]: 0.93 h | half-life [11]: 3.39 h | Activity [12]: Active | Tmax (Rattus norvegicus [13]): 1.55 h | Cmax (Rattus norvegicus [14]): 16310 ng/mL | AUC (Rattus norvegicus [15]): 432.2 ug/hr.ml | AUMC (Rattus norvegicus [16]): 3608.38 ug/ml.hr'2 | MRT (Rattus norvegicus [17]): 8.35 h | Activity (Rattus norvegicus [18]): Active | Activity (Rattus norvegicus [19]): Active | Activity (Rattus norvegicus [20]): Active | Activity (Rattus norvegicus [21]): Active

COC(=O)[C@H](Cc1ccc(O)c(O)c1)NC(=O)[C@H](CS)NC(=O)C(C)(C)S
Activity [1]: Active | half-life [2]: 292 h | solubility [3]: 13.5 µg/mL (≈ 32.3 µM) | solubility [4]: 3.82 µg/mL (≈ 9.17 µM) | solubility [5]: 14.3 µg/mL (≈ 34.4 µM) | solubility [6]: 7.07 µg/mL (≈ 17 µM) | logD [7]: 0.92 | log K [8]: 0.2 | half-life [9]: 21.3 h | half-life [10]: 1.16 h | half-life [11]: 1.5 h | Activity [12]: Active | Tmax (Rattus norvegicus [13]): 6.04 h | Cmax (Rattus norvegicus [14]): 17410 ng/mL | AUC (Rattus norvegicus [15]): 493.29 ug/hr.ml | AUMC (Rattus norvegicus [16]): 4056.32 ug/ml.hr'2 | MRT (Rattus norvegicus [17]): 8.22 h | Activity (Rattus norvegicus [18]): Active | Activity (Rattus norvegicus [19]): Active | Activity (Rattus norvegicus [20]): Active | Activity (Rattus norvegicus [21]): Active

COC(=O)[C@H](Cc1ccc(O)c(O)c1)NC(=O)[C@H](CS)NC(C)=O (Ac-Cys-[Dopa]-OMe)
Activity [1]: Active | half-life [2]: 301 h | solubility [3]: 201 µg/mL (≈ 563 µM) | solubility [4]: 228 µg/mL (≈ 639 µM) | solubility [5]: 210 µg/mL (≈ 590 µM) | solubility [6]: 208 µg/mL (≈ 584 µM) | log K [8]: -0.3 | half-life [9]: 46.2 h | half-life [10]: 0.78 h | half-life [11]: 1.16 h | Activity [12]: Active | Tmax (Rattus norvegicus [13]): 4.05 h | Cmax (Rattus norvegicus [14]): 6910 ng/mL | AUC (Rattus norvegicus [15]): 179.06 ug/hr.ml | AUMC (Rattus norvegicus [16]): 1673.2 ug/ml.hr'2 | MRT (Rattus norvegicus [17]): 9.34 h | Activity (Rattus norvegicus [18]): Active | Activity (Rattus norvegicus [20]): Active | Activity (Rattus norvegicus [21]): Active

COC(=O)[C@H](Cc1ccc(O)c(O)c1)NC(=O)[C@H](CCSC)NC(C)=O (Ac-Met-[Dopa]-OMe)
Activity [1]: Active | half-life [2]: 296 h | solubility [3]: 174 µg/mL (≈ 453 µM) | solubility [4]: 237 µg/mL (≈ 618 µM) | solubility [5]: 101 µg/mL (≈ 262 µM) | solubility [6]: 154 µg/mL (≈ 401 µM) | logD [7]: 0.38 | log K [8]: -0.22 | half-life [9]: 30.2 h | half-life [10]: 1.92 h | half-life [11]: 5.25 h | Activity [12]: Active | Tmax (Rattus norvegicus [13]): 4.22 h | Cmax (Rattus norvegicus [14]): 62870 ng/mL | AUC (Rattus norvegicus [15]): 1624.91 ug/hr.ml | AUMC (Rattus norvegicus [16]): 12319.3 ug/ml.hr'2 | MRT (Rattus norvegicus [17]): 7.58 h | concentration at 8 h [22]: 53000 ng/mL | Activity (Rattus norvegicus [23]): 4.03 pmol/mg | Activity (Rattus norvegicus [24]): 0.09 pmol/mg | Activity (Rattus norvegicus [18]): Active | Activity (Rattus norvegicus [25]): Active | Activity (Rattus norvegicus [19]): Active | Activity (Rattus norvegicus [26]): Active | Activity (Rattus norvegicus [27]): Active | Activity (Rattus norvegicus [28]): Active | Activity (Rattus norvegicus [29]): 18 pmol/mg | Activity (Rattus norvegicus [20]): Active | Activity (Rattus norvegicus [21]): Active

COC(=O)[C@H](CS)NC(=O)[C@H](Cc1ccc(O)c(O)c1)NC(C)=O (Ac-[Dopa]-Cys-OMe)
Activity [1]: Active | half-life [2]: 291 h | solubility [3]: 159 µg/mL (≈ 447 µM) | solubility [4]: 152 µg/mL (≈ 426 µM) | solubility [5]: 154 µg/mL (≈ 431 µM) | solubility [6]: 147 µg/mL (≈ 414 µM) | log K [8]: -0.26 | half-life [9]: 48 h | half-life [10]: 0.61 h | half-life [11]: 1.09 h | Activity [12]: Active | Tmax (Rattus norvegicus [13]): 4.11 h | Cmax (Rattus norvegicus [14]): 6190 ng/mL | AUC (Rattus norvegicus [15]): 110.62 ug/hr.ml | AUMC (Rattus norvegicus [16]): 1053.36 ug/ml.hr'2 | MRT (Rattus norvegicus [17]): 9.52 h | Activity (Rattus norvegicus [18]): Active | Activity (Rattus norvegicus [19]): Active | Activity (Rattus norvegicus [20]): Active | Activity (Rattus norvegicus [21]): Active

COC(=O)[C@H](CCSC)NC(=O)[C@H](Cc1ccc(O)c(O)c1)NC(C)=O (Ac-[Dopa]-Met-OMe)
Activity [1]: Active | half-life [2]: 292 h | solubility [3]: 101 µg/mL (≈ 262 µM) | solubility [4]: 247 µg/mL (≈ 642 µM) | solubility [5]: 103 µg/mL (≈ 268 µM) | solubility [6]: 256 µg/mL (≈ 665 µM) | logD [7]: -0.19 | log K [8]: -0.25 | half-life [9]: 26.9 h | half-life [10]: 1.55 h | half-life [11]: 4.39 h | Activity [12]: Active | Tmax (Rattus norvegicus [13]): 2.25 h | Cmax (Rattus norvegicus [14]): 51070 ng/mL | AUC (Rattus norvegicus [15]): 984.01 ug/hr.ml | AUMC (Rattus norvegicus [16]): 6844.84 ug/ml.hr'2 | MRT (Rattus norvegicus [17]): 6.96 h | Activity (Rattus norvegicus [23]): 2.13 pmol/mg | Activity (Rattus norvegicus [24]): 0.22 pmol/mg | Activity (Rattus norvegicus [18]): Active | Activity (Rattus norvegicus [25]): Active | Activity (Rattus norvegicus [19]): Active | Activity (Rattus norvegicus [26]): Active | Activity (Rattus norvegicus [27]): Active | Activity (Rattus norvegicus [28]): Active | Activity (Rattus norvegicus [29]): 8 pmol/mg | Activity (Rattus norvegicus [20]): Active | Activity (Rattus norvegicus [21]): Active

N[C@@H](Cc1ccc(O)c(O)c1)C(=O)O [LEVODOPA]
Tmax (Rattus norvegicus [13]): 1.03 h | Cmax (Rattus norvegicus [14]): 5630 ng/mL | AUC (Rattus norvegicus [15]): 117.73 ug/hr.ml | AUMC (Rattus norvegicus [16]): 1053.92 ug/ml.hr'2 | MRT (Rattus norvegicus [17]): 8.95 h | Activity (Rattus norvegicus [23]): 3.36 pmol/mg | Activity (Rattus norvegicus [24]): 0.07 pmol/mg
